Screens: PubChem, several laboratories
STEP block: STEP (human) phosphatase inhibition | actives 0.25% (n = 360,000) | recombinant STEP, OMFP fluorogenic substrate, fluorescence | AID 588621 | P54829 | inhibition, % at 20 µM;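 active = inhibition at 20 µM, scaled per plate between control wells, above about 37%, limit read from the data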;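 note: 0% = DMSO with enzyme and substrate and 100% = substrate only without enzyme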
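System: STEP (striatal-enriched tyrosine phosphatase) enzyme, cell-free; medium: Bis-Tris pH 6.0 buffer with DTT, detergent; dosing: 20 µM, 1% DMSO; times: reaction 20 min, ambient temperature; detection: fluorescence, 480/540 nm; read-out basis: normalized % inhibition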
LMPTP inh: blocks human LMPTP phosphatase. P24666. recombinant LMPTP-A, OMFP fluorogenic substrate, fluorescence intensity. inhibition, % at 20 µM. actives 0.22% (n = 360,000);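 active = compounds that cut the enzyme signal by at least half of the control window in the single-dose screen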;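 note: plate controls were DMSO wells with enzyme plus substrate for no effect and substrate without enzyme for full effect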
Target sequence (P24666 whole entry, looked up): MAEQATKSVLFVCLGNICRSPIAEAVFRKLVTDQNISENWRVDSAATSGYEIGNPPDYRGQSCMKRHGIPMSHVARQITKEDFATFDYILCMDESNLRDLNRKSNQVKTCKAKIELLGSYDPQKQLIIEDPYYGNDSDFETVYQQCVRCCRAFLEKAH
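material = LMPTP-A | quantity = 0.625 nM enzyme | reagent = OMFP substrate, 400 µM final | buffer or medium = Bis-Tris pH 6.0, DTT, detergent | detection = endpoint fluorescence intensity from OMFP dephosphorylation | dosing = single 20 µM dose | read-out basis = % inhibition relative to no-enzyme and uninhibited control wells | control set = no-enzyme and uninhibited controls | timing = 50 min at room temperature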
Scp-1 inhibitor: inhibitors of human Scp-1 phosphatase. Q9GZU7. Recombinant Scp1, phosphopeptide, malachite green phosphate absorbance. inhibition, % at 20 µM. actives 0.88% (n = 340,000);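 active = inhibition above about 50% at 20 µM, limit read from the data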;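 note: plate controls were DMSO wells with enzyme for no effect and wells lacking enzyme for full effect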
Target sequence (Q9GZU7 76-261 limits assumed): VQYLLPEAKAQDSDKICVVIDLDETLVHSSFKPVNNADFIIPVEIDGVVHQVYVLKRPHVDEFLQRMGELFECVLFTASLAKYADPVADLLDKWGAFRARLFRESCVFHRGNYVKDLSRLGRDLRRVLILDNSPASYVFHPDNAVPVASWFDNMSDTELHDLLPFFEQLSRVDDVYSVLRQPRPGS
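Incubation: 45 min enzyme reaction at room temperature / System: truncated SCP-1 phosphatase (76-261aa) / Reagent: Phospho 17-mer peptide substrate / Buffer or medium: Acidic Tris acetate buffer with magnesium and detergent / Signal: absorbance at 630 nm / Doses: one concentration, 20 µM, with 1.0% DMSO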
CFTR F508del cor: CFTR F508del correction in bronchial cells. CFBE cells, YFP halide quenching; stimulated with forskolin plus potentiator P3; % fluorescence drop versus neutral controls. activity (quench increase), % at 7.58 µM. actives 0.36% (n = 350,000). AID 720511;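 active = mean added fluorescence quench of at least 8% versus neutral control, with both replicates also reaching 8%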;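 note: cells transiently co-express mutant CFTR-F508del with the halide-sensitive YFP; corrector assay measuring rescue of mutant channel to the surface after 24 h compound exposure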
SUMO1-SIM PPI: alters human SUMO1 binding to SIM partners | P63165 | SUMO1 binding to a labelled peptide, TR-FRET, 1 h | inhibition, % at 20 µM | actives 0.33% (n = 360,000); in the data active = inhibition above about 37%
Target sequence (P63165 whole entry, looked up): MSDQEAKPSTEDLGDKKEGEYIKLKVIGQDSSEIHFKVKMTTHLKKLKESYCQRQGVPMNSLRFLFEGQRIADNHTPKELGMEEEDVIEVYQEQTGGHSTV
DNMT1 inh: blocks human DNA methyltransferase DNMT1 | inhibition (reported as % activation of signal), % at 10 µM | P26358 | actives 0.83% (n = 360,000) | DNMT1 molecular beacon, Hinp1I cleavage, fluorescence; in the data active = inhibition above about 50%
Scp-1 conf: confirmation of human Scp-1 phosphatase inhibitors; actives 61% (n = 2,500); AID 540281; shares compounds with Scp-1 inhibitor; recombinant SCP-1 catalytic domain, phosphate release, malachite green absorbance; inhibition, % at 20 µM;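 note: plate controls were DMSO with enzyme for no effect and buffer wells lacking enzyme for full effect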
Scp-1 MG ctr: counter-screen for Scp-1 inhibitors: colorimetric interference | shares compounds with Scp-1 inhibitor | Colorimetric interference counterscreen, malachite green absorbance 630 nm | apparent inhibition (interference), % at 20 µM | 2,500 tested, under 10 active;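 note: compounds added after enzyme reaction finished so only phosphate colour detection is probed; plate controls were DMSO wells with completed Scp-1 reaction for no effect and substrate wells lacking enzyme for full effect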
Scp-1 Tm shift: binds human Scp-1, shifting its melting temperature | shares compounds with Scp-1 inhibitor | Recombinant SCP1, Sypro Orange thermal shift Tm | thermal shift relative to vanadate control, % at 40 µM | actives 25% (n = 1,500) | AID 540329;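 active = substances whose mean melting-temperature shift, as a percentage of the reference inhibitor's shift, reaches about 5.3%, limit read from the data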;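 note: 0% = Tm of DMSO wells and 100% = Tm with sodium orthovanadate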
Numbers without * were called inactive; . = no result given. Rows were chosen to be rich in hits. Some 1.6% of all compounds tested hit in one or more screens of this group.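 Rule for the calls, unless noted: active = inhibition of at least 30% at 20 µM; inactive = the rest.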

SMILES | STEP block | LMPTP inh | Scp-1 inhibitor | CFTR F508del cor | SUMO1-SIM PPI | DNMT1 inh | Scp-1 conf | Scp-1 MG ctr | others
CCCCCOC(=O)c1c(N)n(CCOC)c2nc3ccccc3nc12 | 2 | 1 | 0 | . | 5 | -15 | . | .
C[n+]1cn(/N=C/c2ccccc2)c2ccccc21 | -4 | -3 | 113* | . | -4 | -1 | -4 | -8
CC[N+](CC)(CC)CCOc1ccc(/C=C/c2ccccc2)cc1 | 2 | 0 | 74* | -1 | -21 | 3 | 50* | 3 | Scp-1 Tm shift=-5
COc1ccccc1-c1sc2cc3c(cc2c1C#CC1(O)CCCCC1)OCO3 | -2 | 2 | 56* | -2 | -2 | -23 | -14 | -20
CCC(=O)Nc1cccc(-c2nnc(SCC(=O)NCc3ccco3)n2C)c1 | 0 | -3 | 98* | . | -1 | 1 | 6 | -7
Cc1nc(CNC(=O)c2ccccc2OC2CCN(S(C)(=O)=O)CC2)cs1 | -2 | -1 | 61* | 2 | 1 | 1 | -29 | -21
Cn1c(=O)c(=O)n(C)c2cc(S(=O)(=O)CCC(=O)NCc3ccccc3)ccc21 | 2 | 1 | 71* | 4 | 13 | 19 | 11 | -13
COc1ccc(CN(C)C[C@H]2Oc3c(NS(=O)(=O)c4ccc(Cl)cc4)cccc3C(=O)N([C@@H](C)CO)C[C@H]2C)cc1 | . | . | . | 1 | . | . | . | .
O=C(COc1ccccc1[N+](=O)[O-])Nc1cccc(S(=O)(=O)NC2=NCCCCC2)c1 | -1 | 1 | 62* | 1 | -8 | 7 | 74* | -10 | Scp-1 Tm shift=4
O=C(N[C@H]1CC[C@H](CC(=O)N2CCC(Cc3ccccc3)CC2)O[C@H]1CO)c1cnccn1 | . | . | . | -1 | . | . | . | .
O=C(CSc1ccccc1F)NC(=O)NCc1ccco1 | 2 | 0 | 25 | -1 | 2 | 9 | . | .
O=C(NCc1ccc2c(c1)OCO2)c1cc(-n2cnnc2)ccc1Cl | -1 | -1 | 85* | . | 4 | -5 | 10 | -17
CCOC(=O)C1C(C(C)=O)=C(c2ccccc2)c2ccccc2N1S(=O)(=O)C(F)(F)F (stereo not drawn) | 0 | 1 | 88* | 4 | -5 | 9 | 22 | -23
O=C(Nc1nc2c(Cl)ccc(Cl)c2s1)C1CC1 | 1 | -1 | -9 | -2 | 3 | 9 | . | .
CC(=O)Nc1ccc(S(=O)(=O)N(C)CC(=O)OCC(=O)N2CCN(C(=O)c3ccco3)CC2)cc1 | 2 | 0 | 74* | 1 | 3 | 13 | 71* | -7 | Scp-1 Tm shift=5
Cc1cccc(Nc2nc(N)nc(N)c2N=O)c1 | 3 | 0 | -10 | 0 | -28 | 4 | . | .
CCn1c(CNC(=O)COc2ccc(C(C)C)cc2)nnc1SCC(=O)Nc1cc(F)ccc1C | -2 | -1 | 85* | . | 2 | 1 | 46* | -17 | Scp-1 Tm shift=-6
CCOc1ccccc1N1CCN(S(=O)(=O)c2ccc3c4c(cccc24)C(=O)N3)CC1 | 6 | 8 | 61* | . | 5 | 32 | 50* | -8 | Scp-1 Tm shift=5
COc1ccc(N2CCN(C(CNC(C)=O)c3ccc4c(c3)OCO4)CC2)cc1 (stereo not drawn) | 0 | -2 | 6 | -4 | -2 | 1 | . | .
CNC[C@H]1Oc2ncc(C#CCC(C)C)cc2C(=O)N([C@H](C)CO)C[C@H]1C | . | . | . | 2 | . | . | . | .
COCCn1c(=NC(=O)c2nc3ccccc3s2)sc2cc(S(C)(=O)=O)ccc21 | 2 | 3 | -6 | . | -10 | 11 | . | .
CCC(=O)N[C@@H]1CC[C@H](CC(=O)NCc2ccccc2OC)O[C@H]1CO | . | . | . | -3 | . | . | . | .
COc1ccccc1-c1oc2ccccc2c1C#CC1(O)CCCCC1 | -1 | 1 | 89* | 1 | 0 | -5 | 8 | -20
COc1cc(/C=C/c2cccc[n+]2C)ccc1OCC(=O)Nc1ccccc1C | 0 | 0 | 52* | 1 | -8 | 1 | -3 | -11
CCS(=O)(=O)N1CC2(CN(C(=O)Cc3ccccn3)[C@H](CO)c3[nH]c4cc(OC)ccc4c32)C1 | . | . | . | 3 | . | . | . | .
SMILES | STEP block | LMPTP inh | Scp-1 inhibitor | CFTR F508del cor | SUMO1-SIM PPI | DNMT1 inh | Scp-1 conf | Scp-1 MG ctr | others
O=C(C[C@@H]1CC[C@@H]2[C@H](COC[C@H](O)CN2Cc2ccc(Oc3ccccc3)cc2)O1)Nc1nccs1 | . | . | . | 7 | . | . | . | .
C/C=C/c1ccc2c(c1)O[C@@H](CN(C)Cc1ccc(C(=O)O)cc1)[C@H](C)CN([C@H](C)CO)S2(=O)=O | . | . | . | 1 | . | . | . | .
C[C@H](CO)N1C[C@H](C)[C@@H](CN(C)C(=O)Nc2ccc(F)cc2)Oc2ccc(NC(=O)Nc3ccccc3)cc2C1=O | . | . | . | 2 | . | . | . | .
C[C@@H](NC(=O)Cn1ccc(N)nc1=O)c1cccc2ccccc12 | -2 | -2 | -2 | 2 | -3 | 1 | -24 | -25
CC(C)n1c(SCC(=O)Nc2nncs2)nnc1-c1ccco1 | . | . | 94* | . | . | . | 77* | 0 | Scp-1 Tm shift=-2
CC[n+]1c(/C=C/Nc2ccccc2)oc2ccccc21 | -1 | 1 | 99* | . | -10 | 7 | -13 | -19
O=C(NC[C@H]1N[C@H](CO)[C@H]1c1ccccc1)C1CC1 | . | . | . | -1 | . | . | . | .
COc1cc(NC(C)CCCNC(C)C)c2ncccc2c1OC (stereo not drawn) | -2 | -1 | -3 | -1 | -6 | -5 | . | .
COc1ccc(S(=O)(=O)Nc2ccc3c(c2)CC(=O)N([C@@H](C)CO)C[C@H](C)[C@H](CN(C)C(=O)Nc2cccc4ccccc24)O3)cc1 | . | . | . | 0 | . | . | . | .
COc1cc(C(=O)Nc2ccc3c(c2)nc(C)n3C)cc(OC)c1OC | 2 | 1 | -3 | -2 | 1 | -3 | . | .
CCOc1ccc(OCCCC(=O)N2CCN(S(=O)(=O)c3ccc(Cl)cc3)CC2)cc1 | 3 | -1 | 56* | -2 | 6 | 4 | 79* | -20 | Scp-1 Tm shift=-3
CC(C)NC(=O)Nc1cccc2c1O[C@@H](CN(C)S(=O)(=O)c1ccc(Cl)cc1)[C@@H](C)CN([C@@H](C)CO)C2=O | . | . | . | -4 | . | . | . | .
N#C/C(=C\c1ccc(/C=C(/C#N)c2nn(CCO)c(N)c2C#N)cc1)c1nn(CCO)c(N)c1C#N | 14 | 6 | 68* | . | 60* | 4 | 3 | -13
